In one data set the target is DNA gyrase (Escherichia coli, UniProt P0AES4+P0AES6). Nature of the data set: Inhibition of Escherichia coli GyrB A2B2 subunits assessed reduction in DNA supercoiling activity by malachite green dye based by spectrophotometry. In kind it is protein-complex assay. The essentials:
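Inhibition was measured as loss of ATPase activity of the E. coli GyrB enzyme and reported as IC50.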

The subject of data set [1] is Staphylococcus aureus. Nature of the data set: Antibacterial activity against Staphylococcus aureus ATCC 29213 incubated for 24 hrs by broth microdilution method. The class given is functional. The settings on record: ATCC 29213, 24 h.
A further data set relates to Enterococcus faecalis. Put plainly: Antibacterial activity against Enterococcus faecalis ATCC 29212 incubated for 24 hrs by broth microdilution method. In kind it is functional. The following applies: ATCC 29212, 24 h. Background: Dilution methods test growth across graded concentrations, often in twofold steps.
In data set [2] the test system is Streptococcus pyogenes. Nature of the data set: Antibacterial activity against Streptococcus pyogenes ATCC 51339 incubated for 24 hrs by broth microdilution method. The settings on record: ATCC 51339, 24 h. The class given is functional.
For another data set, the system named is Haemophilus influenzae. Nature of the data set: Antibacterial activity against Haemophilus influenzae ATCC 49247 incubated for 24 hrs by broth microdilution method. In kind it is functional. The settings on record: ATCC 49247, 24 h.
Data set [3] has as its system Staphylococcus aureus. Nature of the data set: Antibacterial activity against Staphylococcus aureus ATCC 29213 expressing GyrB T173N mutant incubated for 24 hrs by broth microdilution method. The following applies: ATCC 29213, 24 h. In kind it is functional.
Data set [4] deals with Streptococcus pyogenes. Nature of the data set: Antibacterial activity against Streptococcus pyogenes ATCC 51339 expressing ParE A53S mutant incubated for 24 hrs by broth microdilution method. In kind it is functional. The settings on record: ATCC 51339, 24 h.
Data set [5] concerns Staphylococcus aureus. Nature of the data set: Antibacterial activity against Staphylococcus aureus ATCC 29213 incubated for 24 hrs in presence of 50% horse serum by broth microdilution method. The following applies: ATCC 29213, 24 h. The class given is functional.
The subject of data set [6] is Staphylococcus aureus. Nature of the data set: Potency shift, ratio of MIC against Staphylococcus aureus ATCC 29213 in presence of 50% horse serum to MIC against taphylococcus aureus ATCC 29213 in absence of 50% horse serum. In kind it is functional.
Data set [7] deals with Staphylococcus aureus. Nature of the data set: Antibacterial activity against Staphylococcus aureus ATCC 29213 expressing GyrB T173N and ParE T167N mutant incubated for 24 hrs by broth microdilution method. The class given is functional. The following applies: ATCC 29213, 24 h.
The subject of data set [8] is Staphylococcus epidermidis. Nature of the data set: Antibacterial activity against Staphylococcus epidermidis ATCC 12228 incubated for 24 hrs by broth microdilution method. In kind it is functional. The following applies: ATCC 12228, 24 h.
The subject of the next data set is Streptococcus pneumoniae. Put plainly: Antibacterial activity against Streptococcus pneumoniae ATCC 49616 incubated for 24 hrs by broth microdilution method. In kind it is functional. The settings on record: ATCC 49616, 24 h.
The test system of data set [9] is Escherichia coli. Put plainly: Antibacterial activity against Escherichia coli ATCC 25922 incubated for 24 hrs by broth microdilution method. The settings on record: ATCC 25922, 24 h. The class given is functional.
The subject of data set [10] is Escherichia coli. Nature of the data set: Antibacterial activity against Escherichia coli N43 expressing efflux pump mutant incubated for 24 hrs by broth microdilution method. The following applies: N43, 24 h. The class given is functional.
Data set [11] is described as follows: Retention time of the compound by HPLC method. The class given is physicochemical.
Another data set has as its target DNA gyrase subunit B (Staphylococcus aureus, UniProt P0A0K8). Nature of the data set: Inhibition of Staphylococcus aureus GyrB assessed reduction in DNA supercoiling activity by malachite green dye based by spectrophotometry.
For data set [12], the target named is DNA topoisomerase 4 subunit B (Staphylococcus aureus, UniProt P0C1S7). Put plainly: Inhibition of Staphylococcus aureus ParE.
Data set [13] concerns the target DNA topoisomerase 4 subunit B (Escherichia coli K-12, UniProt P20083). Nature of the data set: Inhibition of Escherichia coli ParE.

The values below come from ChEMBL document CHEMBL3351278, “Pyridine-3-carboxamide-6-yl-ureas as novel inhibitors of bacterial DNA gyrase: structure based design, synthesis, SAR and antimicrobial activity” (Eur J Med Chem, 2014).

In brackets after ≈: the same amount, converted by molar mass.

The IC50 is the concentration needed to halve the response being measured. The low end stands for inhibition by little substance, the high end for a need for much substance. Turning to `CCNC(=O)Nc1cc(Nc2ccccc2)c(C(=O)Nc2cccnc2)cn1`, the IC50 against DNA gyrase is 170 nM. Moreover, the MIC was 1 µg/mL (≈ 2.66 µM) against Staphylococcus aureus [1]; 0.125 µg/mL (≈ 0.332 µM) in the data set with Enterococcus faecalis; 1 µg/mL (≈ 2.66 µM) with Streptococcus pyogenes [2]; greater than 64 µg/mL against Haemophilus influenzae; 4 µg/mL (≈ 10.6 µM) against Staphylococcus aureus [3]; 2 µg/mL (≈ 5.31 µM) in the data set on Streptococcus pyogenes [4]. Moreover, the MIC in the data set on Staphylococcus aureus [5] is 4 µg/mL; in the data set with Staphylococcus aureus [7], greater than 64 µg/mL; in [8] it was 0.25 µg/mL (≈ 0.664 µM); in the data set on Streptococcus pneumoniae it was 0.25 µg/mL (≈ 0.664 µM); in the data set on Escherichia coli [9] it was greater than 64 µg/mL; in the data set with Escherichia coli [10], 8 µg/mL (≈ 21.3 µM). Moreover, in the data set with Staphylococcus aureus [6], the Ratio was determined as 4. In data set [11], this compound displayed a Retention_time of 1.36 min.

The compound `CCNC(=O)Nc1cc(Nc2ccccc2)c(C(=O)Nc2ccc(N3CCOCC3)nc2)cn1` showed an IC50 against DNA gyrase of 110 nM. Moreover, the MIC is 2 µg/mL (≈ 4.33 µM) against Staphylococcus aureus [1]; 0.25 µg/mL (≈ 0.542 µM) against Enterococcus faecalis; 1 µg/mL (≈ 2.17 µM) against Streptococcus pyogenes [2]; greater than 64 µg/mL with Haemophilus influenzae; greater than 64 µg/mL against Staphylococcus aureus [3]; 4 µg/mL (≈ 8.67 µM) in the data set on Streptococcus pyogenes [4]. Besides, the MIC in the data set on Staphylococcus aureus [5] is 16 µg/mL; in the data set on Staphylococcus aureus [7], greater than 64 µg/mL; in data set [8] it was 1 µg/mL (≈ 2.17 µM); with Streptococcus pneumoniae it was 0.5 µg/mL (≈ 1.08 µM); in the data set with Escherichia coli [9] it was greater than 64 µg/mL; in the data set with Escherichia coli [10] it was greater than 64 µg/mL. In the data set with Staphylococcus aureus [6], the Ratio amounted to 8. In [11], this compound gave a Retention_time of 1.47 min.

`CCNC(=O)Nc1cc(Nc2ccc(O)cc2)c(C(=O)Nc2cccnc2)cn1`: the IC50 amounted to 28 nM against DNA gyrase, 24 nM against DNA gyrase subunit B, 86 nM in [12] and 940 nM in data set [13]. Besides, the MIC with Staphylococcus aureus [1] is 8 µg/mL (≈ 20.4 µM); with Escherichia coli [9], greater than 64 µg/mL.

As for `CCNC(=O)Nc1cc(Nc2cccc(O)c2)c(C(=O)Nc2cccnc2)cn1`, the IC50 against DNA gyrase turned out to be 36 nM; in data set [13], 780 nM. This compound also came in with an MIC in the data set on Escherichia coli [9] greater than 64 µg/mL.

In the case of `CCNC(=O)Nc1cc(Nc2ccc(OC)cc2OC)c(C(=O)Nc2cccnc2)cn1`, the IC50 was determined as 46 nM against DNA gyrase, 41 nM against DNA gyrase subunit B, 800 nM in data set [12] and 42000 nM in data set [13]. Also, the MIC is 1 µg/mL (≈ 2.29 µM) with Staphylococcus aureus [1] and greater than 64 µg/mL with Escherichia coli [9].
